Screens: PubChem, Broad Institute
S100A4 MyoIIA: inhibitors of S100A4-myosin IIA peptide binding, primary screen, biochemical, fluorescence polarization, TAMRA-MyoIIA peptide | inhibition, % at 10.7 µM | 360,000 tested, 0.14% active | AID 652163, 2013;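 active means mean inhibition of at least 70% across replicates, with every replicate also reaching that level; inconclusive means mean inhibition reaches 70% but some replicates fall short; inactive means mean inhibition below 70%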
Target sequence (P26447 whole entry, looked up): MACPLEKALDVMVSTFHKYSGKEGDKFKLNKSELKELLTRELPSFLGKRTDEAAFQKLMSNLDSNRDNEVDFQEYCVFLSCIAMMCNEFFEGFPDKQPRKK
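Material: S100A4 monomer protein / Buffer or medium: 50 mM HEPES pH 7.2, 10 mM CaCl2, 100 mM KCl / Times: 5 min incubation before reading / Benchmarks: neutral control DMSO, positive control TFP / Reagent: labelled myosin peptide probe, 5 nM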
CDK5 p35 inh: inhibitors of human CDK5/p35 kinase, primary screen, biochemical, single concentration | Cyclin-dependent kinase 5 (Homo sapiens) + Cyclin-dependent kinase 5 activator 1 (Homo … | Recombinant CDK5/p35, ADP-Glo luminescence, 60 min | inhibition, % at 10 µM | 330,000 tested, 0.01% active | AID 488839, 2010;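 active means highest replicate inhibition of at least 50% and at least 75% of replicates reaching 50%; inconclusive means only one of the two criteria met; inactive means both criteria failed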;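 further: plate controls were DMSO neutral control for no effect and GW8510 at 10 µM for full effect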
CAL PDZ FP-1: untagged CAL PDZ binding inhibitors, primary screen, biochemical, fluorescence polarization, HTS; inhibition, % at 24.9 µM; AID 602252, 2012; purified CAL PDZ, TMR-peptide fluorescence polarization, 1 h; 300,000 tested, 0.92% active;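 active means mean inhibition of at least 30% with at least half of replicates also reaching 30%; inconclusive means no clear call, values can overlap the other calls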;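 further: 0% = DMSO neutral control and 100% = excess unlabeled competitor peptide PRC23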
dFosB act: activators of delta FosB homodimer, primary screen, biochemical, fluorescence polarization, TAMRA-CDK5 oligo, single point; purified delta FosB; percent of positive-control signal above neutral wells; AID 493131, 2011; 340,000 tested, 0.99% active; activation, % at 25 µM; Protein FosB (Mus musculus), P13346;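 active means mean activation above about 17%, with every replicate also reaching it, limit read from the data, passing the limit was not always enough; inconclusive means only one of the two conditions met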
Target sequence (P13346 whole entry, looked up): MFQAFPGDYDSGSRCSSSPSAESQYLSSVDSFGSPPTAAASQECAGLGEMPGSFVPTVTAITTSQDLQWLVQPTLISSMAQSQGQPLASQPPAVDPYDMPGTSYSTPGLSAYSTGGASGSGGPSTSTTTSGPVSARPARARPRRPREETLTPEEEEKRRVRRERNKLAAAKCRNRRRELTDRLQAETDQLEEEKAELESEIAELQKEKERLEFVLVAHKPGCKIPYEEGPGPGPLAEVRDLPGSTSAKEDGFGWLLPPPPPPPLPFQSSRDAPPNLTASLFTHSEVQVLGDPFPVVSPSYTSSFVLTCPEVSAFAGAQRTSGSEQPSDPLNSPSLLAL
CAL PDZ FP-2: CAL PDZ peptide-binding inhibitors, primary screen, biochemical, fluorescence polarization, Cer-tagged CAL PDZ, HTS; inhibition, % at 20 µM; purified CAL PDZ, TMR-peptide fluorescence polarization, 1 h; 330,000 tested, 0.02% active; Golgi-associated PDZ and coiled-coil motif-containing protein (Homo sapiens), Q9HD26; AID 504414, 2011;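 active means highest replicate inhibition of at least 40%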;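 further: plate controls were DMSO neutral control wells for no effect and unlabeled competitor peptide control wells for full effect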
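Material: tagged CAL PDZ domain; buffer or medium: 25 mM sodium phosphate pH 7.4, 150 mM NaCl, TCEP, IgG, Thesit; compound dosing: single point, 20 µM; schedule: 1 h incubation at room temperature before polarization reading; measured by: FP readout, S and P plane fluorescence; read-out basis: percent inhibition from loss of millipolarization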
Statin myotox sup: suppressors of statin myotoxicity in C2C12 myotubes, primary screen, cell-based, single point, plate reader; C2C12 myotubes + simvastatin, ATP luminescence, 48 h; scaled: DMSO 0, geranylgeraniol control 100; rescue of ATP level, % at 7.49 µM; 330,000 tested, 0.78% active; AID 602340, 2012;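 active means mean ATP rescue above about 67%, or every replicate alone reaching that limit, limit read from the data, passing the limit was not always enough; inconclusive means no clear call, values can overlap the other calls; inactive means mean under the limit and some replicate under it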;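 further: myotubes were challenged with 10 µM simvastatin during compound exposure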
Active calls of the source: *; ? = inconclusive; . = no result shown. Compounds with a hit are over-represented: about 2% of the library has one in this group of screens.

SMILES	S100A4 MyoIIA	CDK5 p35 inh	CAL PDZ FP-1	dFosB act	CAL PDZ FP-2	Statin myotox sup
c1ccc(Cn2nnnc2CN2CCN(c3ncccn3)CC2)cc1	.	0.3	4.9	-10.6	-2.9	140.2*
CCCC1(CCC)NC(=O)N(CC(=O)N2CCN(C(=O)c3ccco3)CC2)C1=O	.	-1.7	-1.4	-4.3	-0.6	97.8*
COc1ccc(NC(=O)Cn2cc(C(C)=O)c3ccccc32)cc1	-3.9	1.1	-0.5	-3.3	.	8.3
O=C(NC(=S)Nn1cnnc1)c1ccccc1Br	-4.6	0.7	52.9*	4.1	-0.1	.
Cc1cc2oc(=O)cc(CN3CCN(C/C=C/c4ccccc4)CC3)c2cc1O	.	-1.4	3.2	24.6*	-0.8	-11.7
Cc1ccc(S(=O)(=O)N2CCOCC2)cc1C(=O)NC1CCCC1	-12.8	0.7	-0.3	-1.4	-1.4	5.4
CN1CCN(C(=O)CC2C(=O)NCCN2Cc2ccc(-c3ccccc3)cc2)CC1 (stereo not given)	-1.7	-2.5	71.3*	-5.2	-0.7	.
Cc1cc(NC(=O)CCN2C(=O)/C(=C\c3ccccc3)SC2=S)no1	2.1	0.8	-4.1	40.4*	0.8	9.1
Cc1ccc(NC(=O)Nc2nnc(CSCCOc3ccc(Cl)cc3)s2)cc1	-1.4	0.2	-2.5	8.1	-2.7	.
CCN(CC)CC(=O)Nn1c(C)nc2c(ncn2-c2ccccc2)c1=O	3.1	-0.3	51.4*	5.0	-0.3	.
COc1cc(/C=C/c2nc(-c3ccccc3O)n[nH]2)cc(OC)c1OC	.	-0.3	-6.5	?	-4.7	.
Cc1c(-c2nc(-c3ccncc3)no2)cccc1[N+](=O)[O-]	-1.0	0.5	68.9*	4.5	-1.2	.
Cc1noc(C)c1COc1ccc(C(=O)N2CCN(S(=O)(=O)c3ccc(Cl)cc3)CC2)cc1	-2.9	1.7	38.6*	-9.5	-0.6	.
O=C(COc1cccc2cccnc12)N/N=C/c1ccc(O)cc1	4.8	0.4	11.7	18.5*	-3.2	-3.6
Cc1cc(Cl)ccc1N(CC(=O)N(C)Cc1ccccc1)S(C)(=O)=O	0.2	.	.	.	.	6.1
Cn1cc(Cl)c(C(=O)OCC(=O)Nc2nc(-c3ccc(Br)cc3)cs2)n1	.	-1.1	-2.8	-1.5	-0.9	-5.1
COC(=O)c1cc(-c2ccccc2)sc1NC(=O)CN1C(=O)c2ccccc2C1=O	.	2.1	122.6*	-1.5	0.0	3.5
O=C(O)CN1C(=O)/C(=C\c2cn(-c3ccccc3)nc2-c2ccccc2)SC1=S	.	0.8	-8.0	3.0	-4.2	13.9
Cc1ccc(CC(=O)c2ccc(Cl)cc2)cc1	-0.8	-0.1	-4.5	-11.2	-0.8	133.1*
COc1cccc(-n2c(SCc3c(C)noc3C)nnc2-c2cccc(S(=O)(=O)N(C)C)c2)c1	.	-1.1	-4.8	-13.2	-2.9	9.1
O=C(Cc1ccc(Cl)cc1)NCCCNC(=O)c1cccnc1	1.6	1.4	-2.2	-2.1	-0.8	10.7
Cc1cc(C)n2c(SCc3ccccc3Cl)nnc2n1	.	0.0	-4.8	-14.8	-3.5	.
C[C@@H]1CN([C@@H](C)CO)S(=O)(=O)c2ccc(Br)cc2O[C@@H]1CN(C)Cc1ccncc1	111.2*	.	.	.	.	2.5
CCOC(=O)C1=C(C)NC(C)=C(C(=O)OCC)C1c1ccco1	-4.8	0.7	.	-5.4	-0.3	.
CCOC(=O)c1ccccc1NS(=O)(=O)c1ccc(C)cc1	.	-0.3	-0.7	-7.8	-2.3	.
SMILES	S100A4 MyoIIA	CDK5 p35 inh	CAL PDZ FP-1	dFosB act	CAL PDZ FP-2	Statin myotox sup
COc1cccc(NC2=CC(=O)CC(C)(C)C2)c1	1.9	-0.1	-4.3	-4.2	-1.1	18.0
CN(C)CCCNC1CS(=O)(=O)CC1O (stereo not given)	.	1.9	-2.0	-10.0	-1.2	10.2
CN1CCN(CCCNC(=O)C2CC(=O)N(C3CCCCC3)C2)CC1 (stereo not given)	.	0.2	-1.5	0.8	-0.7	2.0
O=C(NC1CC1)C1CCN(C2CCN(Cc3ccccc3C(F)(F)F)CC2)CC1	0.3	-0.7	-1.4	-0.3	-1.7	82.7*
Cc1ccc(CNC(=O)C(c2ccccc2)c2ccccc2)cc1	10.9	0.4	94.2*	-6.2	-0.4	0.5
O=C1CC(c2ccc3c(c2)OCCO3)Oc2ccc([N+](=O)[O-])cc21 (stereo not given)	-0.3	-0.7	79.2*	-5.0	0.4	-24.2
CCNC(=O)C1CCCN(Cc2ccc(C(=O)OCC)cc2)CC1 (stereo not given)	-1.3	.	.	.	.	-1.9
COc1ccc(OC)c(-c2c3cc(O)c(=O)cc-3oc3cc(O)c(O)cc23)c1	.	4.9	56.9*	46.1*	87.0*	.
COc1ccc2nc(C)cc(N/N=C/c3ccccc3)c2c1	.	-0.2	.	-55.4	14.1	11.3
Cc1ccc(CNS(=O)(=O)c2ccc(C(F)(F)F)cc2)n1C	-11.0	0.5	57.9*	-5.3	0.6	.
CCOC(=O)c1c(C)sc2c1N(C(=O)CN(CC)CC)c1ccccc1S2	.	0.5	0.5	3.3	-1.9	.
Cn1nnnc1SCc1cccc2ccccc12	0.1	-3.0	34.2*	-0.2	.	.
CCOC(=O)N1CCC(NC(=O)CCC(=O)N2CCOc3ccccc32)CC1	.	2.0	-2.8	-1.7	-1.0	123.2*
Cc1ccc(S(=O)(=O)N2CC[C@@H]3[C@H]2c2cc(C#Cc4ccccc4F)ccc2N[C@@H]3CO)cc1	5.9	.	.	.	.	32.6
C=CCCCCCCCCc1nc(=S)[nH][nH]1	.	5.7	0.2	-1.1	-0.4	148.1*
O=C(Nc1ccc(F)cc1F)c1ccc(S(=O)(=O)NCc2ccco2)cc1	0.9	0.4	47.7*	-0.8	-0.8	-7.4
C/C(Cl)=C\Cn1c(O)c(N=NC(N)=S)c2ccccc21	-0.4	-2.6	75.6*	-12.2	0.6	.
Cc1ccc(NC(=O)c2cccc(OCc3c(C)noc3C)c2)cc1	.	-2.2	-0.1	-13.0	-4.3	105.1*
CCOc1ccc2[nH]c(=O)c(C(c3nnnn3C3CCCCC3)N3CCN(C)CC3)cc2c1 (stereo not given)	.	0.5	-3.8	2.9	-3.0	-5.1
